Reference: ChEMBL document CHEMBL4000184, “Synthesis of Novel c(AmpRGD)-Sunitinib Dual Conjugates as Molecular Tools Targeting the αvβ3 Integrin/VEGFR2 Couple and Impairing Tumor-Associated Angiogenesis” (J Med Chem, 2017)
Calls of active or inactive are those of the source. The calls are words filed in the database; no cut-off is given here.

Tests used:
[1] = Inhibition of VEGF-A-induced cell proliferation in human EPC at 1 uM measured after 24 hrs by trypan blue exclusion assay relative to control; type: functional
Procedure, shortened: (§1)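 Human cord-blood EPCs seeded at 6,000 cells/well on gelatin, adhered 4 h in complete medium. Then placed in serum-free medium with VEGF-A 20 ng/mL and compound at 1 μM, re-added every 24 h. Cell number and viability measured by trypan blue exclusion at 24, 48 and 72 h. Triplicate, repeated at least three times.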

[2] = Stability in rat plasma assessed as compound remaining at 1 uM measured up to 8 hrs by HPLC-UV-Vis analysis; type: ADME, cell-free; conditions: read-out: Stability
Procedure, shortened: (§2)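 Rat or human plasma diluted to 80% v/v with 100 mM PBS pH 7.4; compound at 1 μM final, 37 °C, protected from light. Aliquots sampled over time up to 8 h, quenched with two volumes MeCN, centrifuged, and analyzed by HPLC-UV-Vis for % compound remaining.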

[3] = Stability in human plasma assessed as compound remaining at 1 uM measured up to 8 hrs by HPLC-UV-Vis analysis; type: ADME, cell-free; conditions: read-out: Stability; procedure, shortened: as §2
[4] = n-Octanol-buffer distribution coefficient, log D of the compound at pH 7.4 incubated for 4 hrs by HPLC-UV-vis based shake flask method; type: physicochemical
Procedure, shortened: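 Shake-flask partition between n-octanol and 50 mM MOPS pH 7.4 (ionic strength 0.15 M, KCl) at 25 ± 3 °C. Phases pre-saturated and equilibrated 4 h in the dark; each phase analyzed by HPLC-UV-Vis. Mean of at least three runs with different volume ratios.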

[5] = molecular target: T1, Integrin alpha-V/beta-3 (Homo sapiens, UniProt P05106+P06756); assay: Drug internalization in human EPC assessed as alphavbeta3-mediated drug uptake by measuring intracellular content per mg protein at 1 uM measured after 1 hr by HPLC-ESI-MS/MS analysis; type: ADME, cell-based
Procedure, shortened: (§3)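 Confluent EPCs in serum- and growth-factor-free medium received compound at 1 μM final for 1 h at 37 °C. Cells washed with PBS, then extracted immediately or 8 h later with ethanol at 4 °C. Extract measured by HPLC-ESI-MS/MS; protein by Bradford. Reported as nmol/mg protein; uptake rate as pmol/min/mg protein over the first hour. Triplicate.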

[6] = molecular target: T1, Integrin alpha-V/beta-3; assay: Drug uptake in human EPC assessed as alphavbeta3-mediated drug uptake by measuring intracellular content per mg protein at 1 uM measured after 8 hr by HPLC-ESI-MS/MS analysis; type: ADME, cell-based; procedure, shortened: as §3
[7] = test system: EPC; assay: Inhibition of VEGF-A-induced cell proliferation in human EPC at 1 uM measured after 48 hrs by trypan blue exclusion assay; type: functional, cell-based; procedure, shortened: as §1
[8] = test system: EPC; assay: Inhibition of VEGF-A-induced cell proliferation in human EPC at 1 uM measured after 72 hrs by trypan blue exclusion assay; type: functional, cell-based; procedure, shortened: as §1
[9] = Cytotoxicity against human EPC assessed as cell viability at 1 uM measured after 24 to 72 hrs by trypan blue exclusion assay; type: cell-based; procedure, shortened: as §1
[10] = Antiangiogenic activity in human EPC assessed as inhibition of VEGF-A induced tubule formation at 10 nM measured after 6 hrs by matrigel based phase contrast microscopic analysis relative to control; type: functional
Procedure, shortened: (§4)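 EPCs grown 24 h in EGM-2, trypsinized, resuspended in serum/growth-factor-free EGM-2 with VEGF-A 20 ng/mL plus compound (0.01, 0.1, 1.0 μM) and seeded on growth-factor-reduced Matrigel at 7×10^4 cells/well. Incubated 6 h at 37 °C, photographed by phase contrast. Loops counted in four random fields per well, given as % reduction vs untreated cells. Triplicate.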

[11] = molecular target: T1, Integrin alpha-V/beta-3; conditions: 1 to 10000 nM
[12] = test system: Mus musculus; assay: In vivo antiangiogenic activity in EHS derived matrigel plug implanted FVB mouse assessed as inhibition of VEGF-A-induced angiogenesis at 10 mg/kg, by microscopic method
[13] = molecular target: T1, Integrin alpha-V/beta-3; assay: Drug internalization in human EPC assessed as alphavbeta3-mediated drug uptake per mg protein at 1 uM measured after 1 hr by HPLC-ESI-MS/MS analysis; type: ADME; procedure, shortened: as §3
[14] = molecular target: T1, Integrin alpha-V/beta-3; assay: Drug internalization in human EPC assessed as alphavbeta3-mediated drug uptake at 1 uM measured after 1 hr by HPLC-ESI-MS/MS analysis; type: ADME; procedure, shortened: as §3
[15] = Drug uptake in human EPC at 1 uM measured after 1 hr in presence of alphaVbeta3 integrin ligand c(AmpRGD) amine by HPLC-ESI-MS/MS analysis; type: ADME, cell-based
Procedure, shortened: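 EPCs detached with Accutase, resuspended in serum-free medium, and given compound at 1 μM with or without c(AmpRGD) amine at 100 μM. Incubated at 37 °C, 10% CO2, then washed by centrifugation. Pellets extracted with ethanol at 4 °C for 10 min; content measured by HPLC-ESI-MS/MS.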

[16] = molecular target: T1, Integrin alpha-V/beta-3; assay: Displacement of biotinylated vitronectin from recombinant human integrin alphaVbeta3 dark incubated for 3 hrs by solid-phase receptor binding assay; type: protein-complex assay
Procedure, shortened: (§5)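 Recombinant human αvβ3 or α5β1 coated at 0.5 μg/mL overnight at 4 °C in Tris-HCl pH 7.4 buffer with Mn2+, Ca2+, Mg2+, then blocked with 1% BSA. Streptavidin-peroxidase read-out at 415 nm. Triplicate wells, nonlinear regression, run in duplicate.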

[17] = molecular target: T2, Integrin alpha-5/beta-1 (Homo sapiens, UniProt P05556+P08648); assay: Displacement of biotinylated fibronectin from recombinant human integrin alpha5beta1 dark incubated for 3 hrs by solid-phase receptor binding assay; type: protein-complex assay; procedure, shortened: as §5
[18] = molecular target: T1, Integrin alpha-V/beta-3; assay: Inhibition of vitronectin binding to alphaVbeta3 in human EPC in presence of MnCl2 measured after 30 mins by crystal violet staining based cell adhesion assay
Procedure, shortened: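 Plates coated overnight with vitronectin at 4 °C and blocked with PBS/1% BSA. EPCs in serum-free medium preincubated with compound (1–10000 nM) for 30 min at 37 °C with 2.0 mmol/L MnCl2. Plated at 5-6×10^4 cells/well for 1 h at 37 °C. Adherent cells stained with crystal violet, read at 540 nm; % inhibition vs untreated. Triplicate, repeated at least three times.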

[19] = molecular target: T3, Vascular endothelial growth factor receptor 2 (Homo sapiens, UniProt P35968); conditions: at 1 µM
[20] = molecular target: T1, Integrin alpha-V/beta-3; assay: Displacement of biotinylated vitronectin from human integrin alphaVbeta3 measured after 3 hrs by solid-phase receptor binding assay; type: protein-complex assay
Procedure, shortened: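 Recombinant human αvβ3 or α5β1 coated at 0.5 μg/mL overnight at 4 °C in Tris-HCl pH 7.4 buffer with Mn2+, Ca2+, Mg2+, then blocked with 1% BSA. Triplicate wells, nonlinear regression, run in duplicate.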

[21] = molecular target: Integrin alpha-V/beta-5 (Homo sapiens, UniProt P06756+P18084); assay: Displacement of biotinylated vitronectin from human integrin alphaVbeta5 measured after 3 hrs by solid-phase receptor binding assay; type: protein-complex assay
[22] = molecular target: T2, Integrin alpha-5/beta-1; assay: Inhibition of alpha5beta1 (unknown origin); type: protein-complex assay
[23] = molecular target: Platelet-derived growth factor receptor beta (Homo sapiens, UniProt P09619); assay: Inhibition of recombinant human PDGFRbeta expressed in insect cells using Ulight-Poly GAT[EAY(1:1:1)]n as substrate measured after 30 mins by LANCE method
[24] = molecular target: T3, Vascular endothelial growth factor receptor 2; assay: Inhibition of recombinant human VEGFR2 expressed in Sf9 cells using Ulight-CAGAGAIETDKEYYTVKD as substrate measured after 60 mins by LANCE method
[25] = test system: EPC; assay: Antiangiogenic activity in human EPC assessed as inhibition of VEGF-A induced tubule formation at 0.1 to 1 uM measured after 6 hrs by matrigel based phase contrast microscopic analysis; type: functional, cell-based; procedure, shortened: as §4

T2 sequence (P05556 21-798 limits assumed): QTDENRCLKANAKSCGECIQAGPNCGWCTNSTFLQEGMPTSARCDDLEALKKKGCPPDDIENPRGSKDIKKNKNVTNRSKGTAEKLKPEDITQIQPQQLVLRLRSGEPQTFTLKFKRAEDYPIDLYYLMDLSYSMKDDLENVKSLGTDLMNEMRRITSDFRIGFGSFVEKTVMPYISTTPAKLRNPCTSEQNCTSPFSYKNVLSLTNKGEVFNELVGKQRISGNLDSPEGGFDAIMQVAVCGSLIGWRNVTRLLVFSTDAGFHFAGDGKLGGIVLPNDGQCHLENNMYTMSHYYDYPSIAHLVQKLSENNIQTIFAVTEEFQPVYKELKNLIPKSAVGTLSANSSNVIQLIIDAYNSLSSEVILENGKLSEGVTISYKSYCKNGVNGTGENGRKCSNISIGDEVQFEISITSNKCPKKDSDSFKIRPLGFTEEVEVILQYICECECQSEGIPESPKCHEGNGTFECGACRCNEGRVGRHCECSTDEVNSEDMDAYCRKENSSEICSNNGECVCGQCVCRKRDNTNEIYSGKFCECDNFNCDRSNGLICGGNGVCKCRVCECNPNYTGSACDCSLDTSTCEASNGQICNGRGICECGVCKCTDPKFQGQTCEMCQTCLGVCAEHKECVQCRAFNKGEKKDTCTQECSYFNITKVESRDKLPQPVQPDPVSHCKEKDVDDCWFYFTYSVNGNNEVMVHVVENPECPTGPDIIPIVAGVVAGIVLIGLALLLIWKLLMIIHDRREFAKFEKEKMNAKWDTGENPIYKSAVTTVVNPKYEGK
T2 sequence (P08648 42-894 limits assumed): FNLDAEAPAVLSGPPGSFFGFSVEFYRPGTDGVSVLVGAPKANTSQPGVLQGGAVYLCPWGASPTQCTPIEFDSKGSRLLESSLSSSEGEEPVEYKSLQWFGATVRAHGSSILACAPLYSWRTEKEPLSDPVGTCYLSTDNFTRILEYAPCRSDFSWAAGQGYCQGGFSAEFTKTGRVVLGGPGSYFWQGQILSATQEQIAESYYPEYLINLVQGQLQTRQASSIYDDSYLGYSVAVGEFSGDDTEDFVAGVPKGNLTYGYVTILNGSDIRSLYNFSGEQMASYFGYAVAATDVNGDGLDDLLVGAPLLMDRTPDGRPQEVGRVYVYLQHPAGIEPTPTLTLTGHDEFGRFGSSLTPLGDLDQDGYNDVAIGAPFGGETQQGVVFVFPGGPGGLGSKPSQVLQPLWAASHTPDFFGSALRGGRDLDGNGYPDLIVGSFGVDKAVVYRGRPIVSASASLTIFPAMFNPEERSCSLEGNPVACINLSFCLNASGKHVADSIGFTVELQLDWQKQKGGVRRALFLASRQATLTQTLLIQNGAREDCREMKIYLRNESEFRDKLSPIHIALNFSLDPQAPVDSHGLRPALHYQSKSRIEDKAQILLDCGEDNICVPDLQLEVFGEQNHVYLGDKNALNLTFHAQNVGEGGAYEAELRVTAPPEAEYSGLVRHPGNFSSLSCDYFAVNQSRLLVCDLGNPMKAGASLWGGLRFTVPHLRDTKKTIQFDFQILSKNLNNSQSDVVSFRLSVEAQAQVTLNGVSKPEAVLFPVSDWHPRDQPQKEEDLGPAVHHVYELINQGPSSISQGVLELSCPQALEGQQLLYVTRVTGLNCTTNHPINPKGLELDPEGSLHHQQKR
T2 sequence (P08648 895-1049 limits assumed): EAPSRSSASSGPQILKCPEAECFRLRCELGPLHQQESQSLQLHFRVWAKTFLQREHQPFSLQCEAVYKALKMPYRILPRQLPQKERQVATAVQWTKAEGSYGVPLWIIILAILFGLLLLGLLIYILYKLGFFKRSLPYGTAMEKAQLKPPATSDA
T3 sequence (P35968 whole entry): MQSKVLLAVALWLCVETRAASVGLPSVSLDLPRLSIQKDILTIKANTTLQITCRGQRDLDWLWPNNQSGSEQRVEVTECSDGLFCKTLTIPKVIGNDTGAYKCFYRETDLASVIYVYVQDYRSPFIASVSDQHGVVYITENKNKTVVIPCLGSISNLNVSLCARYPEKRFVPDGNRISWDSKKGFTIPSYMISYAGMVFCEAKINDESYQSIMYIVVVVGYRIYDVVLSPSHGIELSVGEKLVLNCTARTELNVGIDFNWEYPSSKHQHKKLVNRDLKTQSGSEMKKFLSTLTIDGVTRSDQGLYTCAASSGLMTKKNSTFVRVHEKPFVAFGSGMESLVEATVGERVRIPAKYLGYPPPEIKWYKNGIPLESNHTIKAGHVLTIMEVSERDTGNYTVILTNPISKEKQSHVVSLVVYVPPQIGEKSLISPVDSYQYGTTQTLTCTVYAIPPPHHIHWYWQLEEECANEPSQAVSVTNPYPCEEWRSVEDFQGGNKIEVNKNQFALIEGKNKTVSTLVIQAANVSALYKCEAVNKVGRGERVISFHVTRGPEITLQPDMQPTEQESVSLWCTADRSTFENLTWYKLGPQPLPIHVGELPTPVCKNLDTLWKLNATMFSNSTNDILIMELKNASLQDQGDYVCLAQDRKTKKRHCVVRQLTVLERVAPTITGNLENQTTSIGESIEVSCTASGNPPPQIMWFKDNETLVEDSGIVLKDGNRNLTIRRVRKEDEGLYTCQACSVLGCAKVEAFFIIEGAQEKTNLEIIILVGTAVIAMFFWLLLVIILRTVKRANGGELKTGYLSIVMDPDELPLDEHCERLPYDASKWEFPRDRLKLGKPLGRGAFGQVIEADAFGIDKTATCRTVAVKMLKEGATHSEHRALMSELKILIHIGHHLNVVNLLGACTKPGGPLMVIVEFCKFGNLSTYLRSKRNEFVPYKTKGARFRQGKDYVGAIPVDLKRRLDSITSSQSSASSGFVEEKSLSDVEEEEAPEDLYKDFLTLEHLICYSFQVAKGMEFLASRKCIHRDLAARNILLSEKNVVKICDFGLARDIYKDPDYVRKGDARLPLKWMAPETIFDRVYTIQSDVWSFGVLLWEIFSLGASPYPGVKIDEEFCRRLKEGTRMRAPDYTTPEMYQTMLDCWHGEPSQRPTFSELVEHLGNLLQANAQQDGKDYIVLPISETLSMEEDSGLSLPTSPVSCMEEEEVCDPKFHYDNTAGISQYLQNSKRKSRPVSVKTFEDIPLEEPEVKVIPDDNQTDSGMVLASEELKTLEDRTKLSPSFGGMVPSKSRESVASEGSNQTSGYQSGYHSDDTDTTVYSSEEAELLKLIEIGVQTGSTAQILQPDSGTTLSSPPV
Sequence of Platelet-derived growth factor receptor beta (P09619 whole entry): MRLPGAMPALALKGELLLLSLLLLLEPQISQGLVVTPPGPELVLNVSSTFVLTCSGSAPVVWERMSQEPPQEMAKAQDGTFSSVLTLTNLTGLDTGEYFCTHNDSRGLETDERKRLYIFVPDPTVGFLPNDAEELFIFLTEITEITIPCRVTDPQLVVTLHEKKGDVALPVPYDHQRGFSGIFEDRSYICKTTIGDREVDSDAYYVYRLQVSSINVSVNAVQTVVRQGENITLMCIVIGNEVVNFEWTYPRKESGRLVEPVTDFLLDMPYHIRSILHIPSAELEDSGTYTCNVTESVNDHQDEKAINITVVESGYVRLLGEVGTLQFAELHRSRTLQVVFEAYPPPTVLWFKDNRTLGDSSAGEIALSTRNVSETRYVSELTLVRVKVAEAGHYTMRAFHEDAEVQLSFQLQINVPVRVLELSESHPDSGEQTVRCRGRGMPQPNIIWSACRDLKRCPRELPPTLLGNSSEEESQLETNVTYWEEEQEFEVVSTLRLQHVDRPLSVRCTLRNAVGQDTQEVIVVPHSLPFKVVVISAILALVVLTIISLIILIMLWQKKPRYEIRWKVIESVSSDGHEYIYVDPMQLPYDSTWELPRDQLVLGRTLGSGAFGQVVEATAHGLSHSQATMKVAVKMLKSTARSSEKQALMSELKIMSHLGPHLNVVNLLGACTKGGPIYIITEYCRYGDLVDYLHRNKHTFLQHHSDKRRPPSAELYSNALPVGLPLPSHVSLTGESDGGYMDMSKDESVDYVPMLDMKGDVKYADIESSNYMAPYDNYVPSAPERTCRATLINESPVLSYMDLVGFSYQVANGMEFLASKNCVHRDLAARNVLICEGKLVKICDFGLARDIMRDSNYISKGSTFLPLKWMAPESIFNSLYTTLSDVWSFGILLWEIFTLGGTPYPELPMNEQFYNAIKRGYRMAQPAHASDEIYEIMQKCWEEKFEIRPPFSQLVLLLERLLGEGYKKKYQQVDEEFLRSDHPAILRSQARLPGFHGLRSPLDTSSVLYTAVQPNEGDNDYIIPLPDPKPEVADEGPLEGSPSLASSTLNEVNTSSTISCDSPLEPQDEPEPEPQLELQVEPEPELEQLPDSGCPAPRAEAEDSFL

SMILES	inhibition at 1 µM [1] [%]	remaining at 8 h, 1 µM [2] [%]	remaining at 8 h, 1 µM [3] [%]	logD at 4 h [4]	Drug uptake [5] [nmol/mg]	Drug uptake [6] [nmol/mg]	inhibition [7]	inhibition [8]	Activity [9]	inhibition at 0.01 µM [10] [%]	inhibition [12]	Drug uptake [13] [pmol/min]	log(activity) [14]	Drug uptake [15]	IC50 [16] [nM]	IC50 [17] [nM]	IC50 [18] [nM]	inhibition [19]	inhibition [18]	inhibition [25]	further results
CCN(CC)CCNC(=O)c1c(C)[nH]c(/C=C2\C(=O)Nc3ccc(F)cc32)c1C [SUNITINIB]	33	97.3	102	2.51	5.72	2.9	Active	Active	Non-Toxic	30	Active	–	–	–	–	–	–	–	–	–	inhibition [11]: inactive
CCN(CCNC(=O)c1c(C)[nH]c(/C=C2\C(=O)Nc3ccc(F)cc32)c1C)CCOCCOCCOCc1cn(CCCCN2C[C@@H]3C[C@H]2C(=O)N[C@@H](CCCNC(=N)N)C(=O)NCC(=O)N[C@@H](CC(=O)O)C(=O)N3)nn1	24	104	107	-2.56	0.48	0.43	Active	inactive	Non-Toxic	–	–	8	0.9	Not Active	5.1	101	10000	Active	–	–	–
N=C(N)NCCC[C@@H]1NC(=O)[C@@H]2C[C@@H](CN2CCN)NC(=O)[C@H](CC(=O)O)NC(=O)CNC1=O	–	–	–	–	–	–	–	–	–	–	–	–	–	–	–	–	–	–	–	–	IC50 [20]: 6.1 nM; IC50 [21]: 315 nM; IC50 [22]: 152 nM
CCN(CCNC(=O)c1c(C)[nH]c(/C=C2\C(=O)Nc3ccc(F)cc32)c1C)CCOCCOCCNC(=O)c1cc(OCc2cn(CCCCN3C[C@@H]4C[C@H]3C(=O)N[C@@H](CCCNC(=N)N)C(=O)NCC(=O)N[C@@H](CC(=O)O)C(=O)N4)nn2)cc(OCc2cn(CCCCN3C[C@@H]4C[C@H]3C(=O)N[C@@H](CCCNC(=N)N)C(=O)NCC(=O)N[C@@H](CC(=O)O)C(=O)N4)nn2)c1	41	109	98.6	-3.02	0.94	0.54	Active	Active	Non-Toxic	43	Active	15.7	1.19	Not Active	3.8	95.8	500	Active	Dose-dependent effect	Active	IC50 [23]: 9 nM; IC50 [24]: 420 nM
Cc1[nH]c(/C=C2\C(=O)Nc3ccc(F)cc32)c(C)c1C(=O)NCCNC(=O)CCc1cn(CCCCN2C[C@@H]3C[C@H]2C(=O)N[C@@H](CCCNC(=N)N)C(=O)NCC(=O)N[C@@H](CC(=O)O)C(=O)N3)nn1	46	88.2	99	-2.03	0.26	0.22	Active	inactive	Non-Toxic	52	–	4.3	0.64	–	1.24	30.7	500	Active	Dose-dependent effect	Active	–
